Reference: ChEMBL document CHEMBL3525963, “Tissue distribution and elimination of [14C]apixaban in rats” (Drug Metab Dispos, 2011)

Legend:
Set-up in all cases: dose 5 mg/kg, dosed compound name [14C]-apixaban, route oral
Details in all cases: in vivo
Harderian gland = test: Biodistribution in pregnant Sprague-Dawley rat harderian gland at 5 mg/kg, po administered as single dose measured after 48 hrs; type: ADME, organism-based
Procedure, shortened: (§1)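 Fasted pregnant SD rats (n=6, 270-319 g) each received one oral gavage dose of [14C]apixaban, 5 mg/kg (100 μCi/kg), in 0.5% Tween 80/Labrafil. One rat was killed at each of 0.5, 1, 4, 8, 24 and 48 h. Carcasses were frozen in hexane/dry ice, cut into 40 µm sagittal sections, exposed to phosphor plates and quantified against [14C]glucose standards as µg eq/g. LLOQ was 0.037 µg eq/g.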

Liver [1] = test: Biodistribution in female Sprague-Dawley rat liver at 5 mg/kg, po administered as single dose measured after 1 hr; type: ADME, organism-based
Procedure, shortened: (§2)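 Quantitative whole-body autoradiography was run after a single 5 mg/kg (100 μCi/kg) oral gavage to fasted female or pregnant SD rats, one rat per time point. Carcasses were frozen in hexane/dry ice, and 40 µm sagittal sections were dried at −20°C for at least 48 h. Sections were exposed to a phosphor plate alongside [14C]glucose standards (0.001–6.5 µCi/g). Results are µg eq/g, with LLOQ 0.037 µg eq/g.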

Rattus norvegicus [2] = test: Biodistribution in male Sprague-Dawley rat bone marrow at 5 mg/kg, po administered as single dose measured after 24 hrs; type: ADME, organism-based
Procedure, shortened: (§3)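 Fasted male SD rats (225-252 g) each received one oral gavage dose of [14C]apixaban, 5 mg/kg (100 μCi/kg), in 0.5% Tween 80/Labrafil vehicle. One rat was killed per time point, from 0.5 to 168 h. Frozen carcasses were cut into 40 µm sagittal whole-body sections and read by QWBA phosphor imaging against [14C]glucose calibrants. Results are in µg apixaban eq/g; BLQ <0.037 µg eq/g.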

Spleen [3] = test: Biodistribution in male Sprague-Dawley rat spleen at 5 mg/kg, po administered as single dose measured after 8 hrs; type: ADME, organism-based; procedure, shortened: as §3
Pancreas [4] = test: Biodistribution in pregnant Sprague-Dawley rat pancreas at 5 mg/kg, po administered as single dose measured after 4 hrs; type: ADME, organism-based
Liver [5] = test: Biodistribution in pregnant Sprague-Dawley rat liver at 5 mg/kg, po administered as single dose measured after 4 hrs; type: ADME, organism-based; procedure, shortened: as §1
Heart [6] = test: Biodistribution in pregnant Sprague-Dawley rat heart at 5 mg/kg, po administered as single dose measured after 48 hrs; type: ADME, organism-based; procedure, shortened: as §1
Blood = test: Biodistribution in male Sprague-Dawley rat blood at 5 mg/kg, po administered as single dose measured after 8 hrs; type: ADME, organism-based
Procedure, shortened: (§4)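 [¹⁴C]Apixaban given by oral gavage at 5 mg/kg (100 μCi/kg) in 0.5% Tween 80 in Labrafil (1.0 mg/mL dosing solution) to rats fasted overnight through 4 h post-dose. One rat per time point; carcass frozen in hexane/dry ice. Quantitative whole-body autoradiography used 40 µm sagittal sections and a phosphor imaging plate calibrated with [¹⁴C]glucose standards (0.001–6.5 μCi/g). Read-out in µg eq apixaban/g; LLOQ 0.037 μg eq/g.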

Liver [7] = test: Biodistribution in female Sprague-Dawley rat liver at 5 mg/kg, po administered as single dose measured after 0.5 hrs; type: ADME, organism-based; procedure, shortened: as §2
Lung = test: Biodistribution in pregnant Sprague-Dawley rat lung at 5 mg/kg, po administered as single dose measured after 24 hrs; type: ADME, organism-based
Rattus norvegicus [8] = test: Biodistribution in pregnant Sprague-Dawley rat placenta at 5 mg/kg, po administered as single dose measured after 0.5 hrs; type: ADME, organism-based
Rattus norvegicus [9] = test: Biodistribution in female Sprague-Dawley rat salivary gland at 5 mg/kg, po administered as single dose measured after 8 hrs; type: ADME, organism-based
Procedure, shortened: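 [14C]apixaban (20 μCi/mL in dosing solution) in 0.5% Tween 80 in Labrafil given by oral gavage to fasted female rats, 206-213 g, at 100 μCi/kg. One rat per time point was euthanized and snap-frozen. Sagittal 40 µm whole-body sections were read by QWBA phosphor imaging against [14C]glucose standards. Results are in µg eq apixaban/g, with LLOQ 0.037 μg eq/g.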

Heart [10] = test: Biodistribution in female Sprague-Dawley rat heart at 5 mg/kg, po administered as single dose measured after 1 hr; type: ADME, organism-based; procedure, shortened: as §4
Muscle tissue = test: Biodistribution in female Sprague-Dawley rat muscle at 5 mg/kg, po administered as single dose measured after 72 hrs; type: ADME, organism-based; procedure, shortened: as §2
Pancreas [11] = test: Biodistribution in female Sprague-Dawley rat pancreas at 5 mg/kg, po administered as single dose measured after 72 hrs; type: ADME, organism-based; procedure, shortened: as §2
Liver [12] = test: Biodistribution in female Sprague-Dawley rat liver at 5 mg/kg, po administered as single dose measured after 8 hrs; type: ADME, organism-based; procedure, shortened: as §4
Thymus [13] = test: Biodistribution in female Sprague-Dawley rat thymus at 5 mg/kg, po administered as single dose measured after 24 hrs; type: ADME, organism-based; procedure, shortened: as §2
Spleen [14] = test: Biodistribution in male Sprague-Dawley rat spleen at 5 mg/kg, po administered as single dose measured after 1 hr; type: ADME, organism-based
Procedure, shortened: (§5)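 [14C]apixaban (1.0 mg/mL, 20 μCi/mL) in 0.5% Tween 80 in Labrafil, given by oral gavage at 100 μCi/kg to male rats (225-252 g) fasted overnight through 4 h post-dose. One rat per time point. Carcasses frozen in hexane/dry ice and cut into 40 µm sagittal sections. QWBA read on phosphor plates against [14C]glucose standards, reported as µg eq/g. LLOQ 0.037 µg eq/g.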

Rattus norvegicus [15] = test: Biodistribution in male Sprague-Dawley rat pituitary gland at 5 mg/kg, po administered as single dose measured after 8 hrs; type: ADME, organism-based
Rattus norvegicus [16] = test: Biodistribution in fetal liver of pregnant Sprague-Dawley rat at 5 mg/kg, po administered as single dose measured after 24 hrs; type: ADME, organism-based; procedure, shortened: as §1
Rattus norvegicus [17] = test: Biodistribution in pregnant Sprague-Dawley rat amnion at 5 mg/kg, po administered as single dose measured after 48 hrs; type: ADME, organism-based; procedure, shortened: as §1
Brain = test: Biodistribution in male Sprague-Dawley rat brain at 5 mg/kg, po administered as single dose measured after 0.5 hrs; type: ADME, organism-based
Procedure, shortened: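 Fasted male SD rats were dosed orally by gavage with a single 5 mg/kg (100 μCi/kg) dose of [14C]apixaban, formulated at 1.0 mg/mL and 20 μCi/mL in 0.5% Tween 80/Labrafil. One rat was euthanized per time point and the carcass frozen and sectioned at 40 µm. Brain was quantified by QWBA against [14C]glucose calibration standards, as µg eq/g (LLOQ 0.037 µg eq/g).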

Thymus [18] = test: Biodistribution in male Sprague-Dawley rat thymus at 5 mg/kg, po administered as single dose measured after 1 hr; type: ADME, organism-based
Pancreas [19] = test: Biodistribution in male Sprague-Dawley rat pancreas at 5 mg/kg, po administered as single dose measured after 72 hrs; type: ADME, organism-based; procedure, shortened: as §3
Rattus norvegicus [20] = test: Biodistribution in female Sprague-Dawley rat brown fat at 5 mg/kg, po administered as single dose measured after 24 hrs; type: ADME, organism-based, Brown adipose tissue; procedure, shortened: as §2
Heart [21] = test: Biodistribution in male Sprague-Dawley rat heart at 5 mg/kg, po administered as single dose measured after 8 hrs; type: ADME, organism-based; procedure, shortened: as §5
[22] = Drug level in lactating Sprague-Dawley rat milk at 5 mg/kg, po administered as single dose; type: ADME, organism-based
Procedure, shortened: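 Lactating SD rats received a single oral gavage of 5 mg/kg (108 μCi/kg) in 0.5% Tween 80/Labrafil. Three rats were sampled per time point at 0.5-24 h. Oxytocin was given sc 15 min before milking under anesthesia. Milk, blood and plasma were counted in duplicate by liquid scintillation for 10 min and expressed as apixaban equivalents.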

Radiolabel recovery (Harderian gland): Not detected assumed BLQ
Radiolabel recovery (Liver [1]): 4.31 ugequiv/g
Radiolabel recovery (Spleen [3]): 0.09 ugequiv/g
Radiolabel recovery (Pancreas [4]): 0.99 ugequiv/g
Radiolabel recovery (Liver [5]): 6.13 ugequiv/g
Radiolabel recovery (Heart [6]): Not detected assumed BLQ
Radiolabel recovery (Blood): 0.08 ugequiv/g
Radiolabel recovery (Liver [7]): 2.67 µgequiv/g
Radiolabel recovery (Lung): < 0.037 ugequiv/g
Radiolabel recovery (Rattus norvegicus [8]): 1.02 ugequiv/g
Radiolabel recovery (Rattus norvegicus [9]): 0.13 ugequiv/g
Radiolabel recovery (Heart [10]): 0.54 ugequiv/g
Radiolabel recovery (Muscle tissue): Not detected assumed BLQ
Radiolabel recovery (Liver [12]): 1.12 ugequiv/g
Radiolabel recovery (Thymus [13]): Not detected assumed BLQ
Radiolabel recovery (Spleen [14]): 0.32 ugequiv/g
Radiolabel recovery (Rattus norvegicus [15]): 0.07 ugequiv/g
Radiolabel recovery (Brain): 0.05 ugequiv/g
Radiolabel recovery (Thymus [18]): 0.46 ugequiv/g
Radiolabel recovery (Pancreas [19]): Not detected assumed BLQ
Radiolabel recovery (Rattus norvegicus [20]): Not detected assumed BLQ
Radiolabel recovery (Heart [21]): 0.08 ugequiv/g
Radiolabel recovery [22]: > 96%
Compound: COc1ccc(-n2nc(C(N)=O)c3c2C(=O)N(c2ccc(N4CCCC[14C]4=O)cc2)CC3)cc1
Radiolabel recovery (Rattus norvegicus [2]): Not sampled as not visualised in autoradiograph
Radiolabel recovery (Pancreas [11]): Not sampled as not visualised in autoradiograph
Radiolabel recovery (Rattus norvegicus [16]): Not sampled as not visualised in autoradiograph
Radiolabel recovery (Rattus norvegicus [17]): Not sampled as not visualised in autoradiograph
